Measurements: the RNAGym collection of RNA variant scans (doi:10.1126/science.aae0568)
Fewer inactive variants are shown than the library holds.

B1: tRNA (parent)
chain: GUUCCGUUGGCGUAAUGGUAACGCGUCUCCCUCCUAAGGAGAAGACUGCGGGUUCGAGUCCCGUACGGAACG

Variants of: B1
Test: yeast fitness relative to wild type (ratio to wild type); higher = fitter; tRNA-Arg(CCU), competitive growth, 37 C, YPD
In short: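 Variants of the tRNA-Arg(CCU) gene were chemically synthesised with a 3% per-site mutation rate across 69 sites and placed at the native genomic locus in Saccharomyces cerevisiae. Six parallel replicates of the pooled strains were competed in YPD at 37°C for 24 hours, and gene amplicons from the start and end populations were read by 100-nucleotide paired-end sequencing. Darwinian fitness relative to wild type was derived from changes in genotype frequencies. Genotypes required ≥ 100 starting reads, and estimates < 0.5 were set to 0.5.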

First: GUUCCCUUGGGGUAAUGGUAAUGCGUCUCCCUCCUAAGGAGAAGACUGCGGGUUCGAGUCCCGUACGGAACG
Second: GUUCCCUUGGGGUAAUGGUAAUGCGUCUCCCUCCUAAGGAGAAGACUGCGGGUUCGAGUCCCGUACGGCACG
The yeast fitness of the first is higher: 0.606 for the first, at most 0.5 for the second.

GUUCCCUUGGGGUAAUGGUAACGCGUCUUCCUCCUAAGGAGAAGACUGCAGGUUUGAGUCCCGUACGGAACG and GUUCCCUUGGGGUAAUGGUAACGCGUCUCCCUCCUAAGGAGAAGACUGCGGGUUCGAGUCUCGUACGGAACG cannot be ordered by yeast fitness: at most 0.5 for the first, at most 0.5 for the second.

GUUCCCUUGGGGUAAUGGUAACGCGUCUCCCUCCUAAGGAGAAGACUGCGGGUUCGAGUCUCGUACGGAUCG and GUUCCCUUGGGGUAAUGGUAACGCGUCUCCCUCCUAAGGAACAGACUGCCGGUUCGAGUCCCGUACGGAGCG cannot be ordered by yeast fitness: at most 0.5 for the first, at most 0.5 for the second.

GUUCCCUUGGGGUAAUGGUAACGCGUCUCCCUCCUAAGGAGAAGACUCCGGGUUCGGGAACCGUACGGAACG and GUUCCCUUGGGGUAAUGGUAACGCGUCUCCCUCCAAAGGAGAAGACUGCGGGUUCGAGUCCCGUACGGAACG cannot be ordered by yeast fitness: at most 0.5 for the first, at most 0.5 for the second.

First: GUUCCCUUGGUGUAAUGGUAACGCGUCUCCCUCCUAAGGAGAAGACUGCGGGUUCGAGUCCCGUACGGAACG
Second: GUUCCCUUGGUGUAAUGGUAACGCGUCUCCCUCCUAAGGAGAAGUCUGCGGGUUCGAGUCCCGUACGGAACG
The yeast fitness of the first is higher: 0.872 for the first, 0.559 for the second.

Going from GUUCCCUUGGUGUAAUGGUAACGCGUCUCCCUCCUAAGGAGAAGACUGCGGGUUCGAGUCCCGUUCGGAACG to GUUCCCUUGGUGUAAUGGUAACGAGUCUCCCUCCUAAGGAGAAGACUGCGGGUUCGAGUCCCGUACGGAACG, the yeast fitness falls from 0.578 to at most 0.5.

GUUCCCUUGGUGUAAUGGUAACGCGUCUCCGUCCUGAGGAGAAGACUCCGGGUUCGAGUCCCGUACCGAACG and GUUCCCUUGGUGUAAUGGUAACGCGUCUCCCUCGUAAGGAGAAGACUGCGGGUUCGAGUCCCGUACGGAACG cannot be ordered by yeast fitness: at most 0.5 for the first, at most 0.5 for the second.

GUUCCCUUGGUGUAAUGGUAACGCGUCUCCCUCGUAAGGAGAAGACGGCGGGUUCGAGUCCCGUACGGAACG and GUUCCCUUGGUGUAAUGGCAAAGCGUCUCCCUCCCAAGGAGAAGACUGCGGGUUCGAGUCCCGUACGGUACG cannot be ordered by yeast fitness: at most 0.5 for the first, at most 0.5 for the second.

GUUCCCUUGGUGUAAUGGCAACGCGUCUCCCUCCUAAGGAGAACACUGCGGGUUCGAGUCCCGUACGAAACG and GUUCCCUUGGCGUAAUGGUAAAGCGUCUCCGUCCUAAGGAGAAGACUGCGGGUUCGAGUCCCGUACGGAACG cannot be ordered by yeast fitness: at most 0.5 for the first, at most 0.5 for the second.

GUUCCCUUGGCGUAAUGGUAAAGCGUCUCCGUCCUAAGGAGGAGACUGCGGGUUCGAGUCCCGUCCGGAACG and GUUCCCUUGGCGUAAUGGUAAAGCGUCUCCGUCCUAAGGAGAAGACUGCGGGUUCGAGUCCCGUACGGACCG cannot be ordered by yeast fitness: at most 0.5 for the first, at most 0.5 for the second.

Going from GUUCCCUUGGCGUAAUGGUAAAGCGUCUCCGUCCUAAGGAGAAGACUGCGAGUUCGAGUCCCGUAUGGAACG to GUUCCCUUGGCGUAAUGGUAAAGCGUCUCCCUCAUAAGGAGAAGACUGCGGGUUCGAGUCCCGUACGGACCG, the yeast fitness rises from at most 0.5 to 0.525.

GUUCCCUUGGCGUAAUGGUAAAGCGUCUCCCUCCUAAGGAGAAGAAUGCGGGUUCGAGUCGCGUACGGGACG and GUUCCCUUGGCGUAAUGGUAAAGCGUCUCCCUCCUAAGGAAAAAAAUGCGGAUUCGAGUCCCGUAUGGAACG cannot be ordered by yeast fitness: at most 0.5 for the first, at most 0.5 for the second.

GUUCCCUUGGCGUAAUGGUAAAGCGUCACCCUCCUAAGGAGAAGACUGCGUGGUCGAGUCCCGUACGGAACG and GUUCCCUUGGCGUAAUGGUAAGGCGUCUCCCUCCUAAGGAGAAGACUGCGGGUUCGAGUCCCGAACGGAACG cannot be ordered by yeast fitness: at most 0.5 for the first, at most 0.5 for the second.

Compared with GUUCCCUUGGCGUAAUGGUAAUGCGUCUCCCUCCUAAGGAGAAGACUGCGGGUUCGAGUCCCGUACGGAACG, GUUCCCUUGGCGUAAUGGUAAUGCGUCUCCCUCCUAAGGAGAAGACUGCGGGUUCGAGUCCCGUGGGCAACG is lower in yeast fitness: 0.706 for the first, at most 0.5 for the second.

GUUCCCUUGGCGUAAUGGUAAUGGGUUUAUGUCCUAAGGAGAAGACUGCGGGUUCGAGUCCCGUACGGAACG and GUUCCCUUGGCGUAAUGGUAAUGGGUUUAUGUCCUAAGGAGAAGACUGUGGGUUCGAGUCCCGUAUAGAACG cannot be ordered by yeast fitness: at most 0.5 for the first, at most 0.5 for the second.

First: GUUCCCUUGGCGUAAUGGUAACGAGUCUCCCUCCUAAGGAGAAGACUGCGGGUUCGAGUCCCGUACGGAACG
Second: GUUCCCUUGGCGUAAUGGUAACGAGUCUCCCUCCUAAGGAGAAGACUGCGGGUUCGAGUCCCGUACGGACCG
The yeast fitness of the first is higher: 0.525 for the first, at most 0.5 for the second.

Compared with GUUCCCUUGGCGUAAUGGUAACGAGUCUCCCUCUUAAGGAGAAGACUGGGGCUUUGAGUCCGGUACGGAACG, GUUCCCUUGGCGUAAUGGUAACGAGUCUCCCUCCUAAGGAGAAGAGUGCGGAUUCGAGUCCCGUACGGAACG is higher in yeast fitness: at most 0.5 for the first, 0.695 for the second.

First: GUUCCCUUGGCGUAAUGGUAACGAGUCUCCCUCCUAAGGAGAAGACUGCGGGUUCGACUCCCGUCCGGAACG
Second: GUUCCCUUGGCGUAAUGGUAACGGGUCUCCCUCCUAAGGAGAAGACUGCGGGUUCGAGUCCCGUACGGAACG
The yeast fitness of the first is lower: at most 0.5 for the first, 0.686 for the second.

Work on GUUCCCUUGGCGUAAUGGUAACGGGUCUCCCUCCUAAGGAGAAGACUGCGGGUUCGUGUCCCGUACGGAACG yielded a yeast fitness of at most 0.5.
